The source of these data is ChEMBL document CHEMBL3576774, “Dactylomelane diterpenes from the sea hare Aplysia depilans” (J Nat Prod, 2015).

Holding throughout (format): functional, cell-based
For one assay, the system named is HeLa. The experiment in a line: Cytotoxic activity against human HeLa cells assessed as reduction in cell growth incubated for 48 hrs by MTT assay. The method in brief: (§1)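 Monolayers maintained in DMEM with 10% FBS, penicillin/streptomycin at 37 °C, 5% CO2, and passaged at 80–90% confluence. Log-phase cells were seeded at 1 × 10^5 cells/mL and allowed to attach for 24 h. They were then exposed to DMSO-diluted compounds at various concentrations for 48 h. MTT was added at 0.5 mg/mL final for 4 h, dissolved in HCl/2-propanol, and read at 545 nm. Triplicates; IC50 from 3–4 experiments versus untreated control.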

The subject of the next assay is MCF7. As to the kind of experiment: Cytotoxic activity against human MCF7 cells assessed as reduction in cell growth incubated for 48 hrs by MTT assay. The method in brief: as §1
(Formazan colour is commonly taken as a measure of viable cells.)

A further assay deals with A-431. As to the kind of experiment: Cytotoxic activity against human A431 cells assessed as reduction in cell growth incubated for 48 hrs by MTT assay. The conditions noted are these: A-431, 48 h. The essentials:
as §1

For a further assay, the system named is HepG2. As to the kind of experiment: Cytotoxic activity against human HepG2 cells assessed as reduction in cell growth incubated for 48 hrs by MTT assay. The method in brief:
as §1

A further assay has as its system A549. As to the kind of experiment: Cytotoxic activity against human A549 cells assessed as reduction in cell growth incubated for 48 hrs by MTT assay. The essentials:
as §1

SMILES strings stand for the structures.

With `C=CC(C)(O)CC[C@@H]1C(=C)CC[C@H](Br)[C@@]1(C)CCC(=O)C(C)C` (some centres undefined), the IC50 (usually the midpoint of a concentration-inhibition curve) was 71.4 µM with HeLa (Homo sapiens, HeLa, 48 h); > 100 µM in the assay on MCF7 (Homo sapiens, MCF7, 48 h); > 100 µM in the assay on A-431; > 100 µM in the assay with HepG2 (Homo sapiens, HepG2, 48 h); > 100 µM with A549 (Homo sapiens, A549, 48 h).

For `C=CC(C)(O)CC[C@H]1[C@](C)(CCC=C(C)C)[C@@H](Br)CC[C@@]1(C)O` (some centres undefined), the IC50 was 91.7 µM in the assay on HeLa (Homo sapiens, HeLa, 48 h); 78 µM with MCF7 (Homo sapiens, MCF7, 48 h); > 100 µM in the assay on A-431; > 100 µM in the assay with HepG2 (Homo sapiens, HepG2, 48 h); > 100 µM in the assay on A549 (Homo sapiens, A549, 48 h).

As to `C=CC(C)(O)CC[C@@H]1C(=C)CC[C@H](Br)[C@@]1(C)CCC(O)C(C)(C)Cl` (relative stereo), the IC50 is 61 µM with HeLa (Homo sapiens, HeLa, 48 h); 71.5 µM in the assay with MCF7 (Homo sapiens, MCF7, 48 h); > 100 µM in the assay with A-431; 48.7 µM in the assay with HepG2 (Homo sapiens, HepG2, 48 h); 94.1 µM in the assay on A549 (Homo sapiens, A549, 48 h).

Take `C=CC(C)(O)CC[C@@H]1C(=C)CC[C@H](Br)[C@@]1(C)CCC(O)C(C)(C)O` (relative stereo): the IC50 in the assay with HeLa (Homo sapiens, HeLa, 48 h) is > 100 µM; in the assay with MCF7 (Homo sapiens, MCF7, 48 h) it was > 100 µM; with A-431 it was > 100 µM; in the assay on HepG2 (Homo sapiens, HepG2, 48 h), > 100 µM; in the assay on A549 (Homo sapiens, A549, 48 h), > 100 µM.

In the case of `C=CC(C)(O)CC[C@@H]1C(=C)CC[C@H](Br)[C@@]1(C)CCC(OC)C(C)(C)O` (relative stereo), the IC50 in the assay on HeLa (Homo sapiens, HeLa, 48 h) was > 100 µM; in the assay on MCF7 (Homo sapiens, MCF7, 48 h), > 100 µM; in the assay on A-431, > 100 µM; with HepG2 (Homo sapiens, HepG2, 48 h), > 100 µM; in the assay on A549 (Homo sapiens, A549, 48 h), > 100 µM.

`C=CC(C)(O)CC[C@@H]1C(=C)CC[C@H](Br)[C@@]1(C)CCC1OC1(C)C` (relative stereo): the IC50 in the assay on HeLa (Homo sapiens, HeLa, 48 h) was 57.9 µM; in the assay with MCF7 (Homo sapiens, MCF7, 48 h), 71.7 µM; in the assay with A-431, > 100 µM; with HepG2 (Homo sapiens, HepG2, 48 h), 53.8 µM; with A549 (Homo sapiens, A549, 48 h) it was > 100 µM.

In the case of `C=CC(C)(O)CC[C@@H]1C(=C)CC[C@H](Br)[C@@]1(C)CCC(O)C(=C)C` (relative stereo), the IC50 in the assay on HeLa (Homo sapiens, HeLa, 48 h) is > 100 µM; in the assay with MCF7 (Homo sapiens, MCF7, 48 h), > 100 µM; in the assay on A-431, > 100 µM; in the assay with HepG2 (Homo sapiens, HepG2, 48 h), > 100 µM; in the assay on A549 (Homo sapiens, A549, 48 h) it was > 100 µM.

On to `C=CC(C)(O)CC[C@@H]1C(=C)CC[C@H](Br)[C@@]1(C)CCC(Br)C(C)(C)O` (relative stereo; 2), for which the IC50 came out at 47.4 µM in the assay with HeLa (hela), 60.7 µM in the assay on MCF7 (mcf7), 66.3 µM in the assay on HepG2 (hepg2) and 86.9 µM with A549 (a549).

Turning to `C=CC(C)(O)CC[C@@H]1C(=C)CC[C@H](Br)[C@@]1(C)CCC(Br)C(C)(C)O` (relative stereo; 3), the IC50 was 91.8 µM in the assay with HeLa (Homo sapiens, HeLa, 48 h); > 100 µM in the assay with MCF7 (Homo sapiens, MCF7, 48 h); > 100 µM in the assay on A-431; > 100 µM with HepG2 (Homo sapiens, HepG2, 48 h); > 100 µM with A549 (Homo sapiens, A549, 48 h).

Regarding `CCCCCCCCCCCCCCCCOP(=O)([O-])OCC[N+](C)(C)C` [MILTEFOSINE], the IC50 came out at 16.5 µM in the assay with HeLa (Homo sapiens, HeLa, 48 h); 9.2 µM in the assay on MCF7 (Homo sapiens, MCF7, 48 h); 12 µM with A-431; 26.3 µM in the assay with HepG2 (Homo sapiens, HepG2, 48 h); 8.5 µM in the assay on A549 (Homo sapiens, A549, 48 h).
